OX1R antag-1: OX1R (human) antagonism; inhibition, % at 6.6 µM; OX1R-expressing cells, FRET antagonist read-out; AID 485270; 330,000 tested, 1.8% active; in the data active = inhibition mostly above about 38%, no sharp cut-off; inactive = mostly below about 40%;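 note: 0% = agonist challenge alone and 100% = reference antagonist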
GPR7 antag: antagonists of human GPR7 (neuropeptides B/W receptor 1); 290,000 tested, 1.1% active; inhibition, % at 4.4 µM; P48145; GPR7-expressing cells, fluorescence antagonist assay; AID 1861; in the data active = inhibition above about 16%, passing the limit was not always enough;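 note: cells stimulated with the agonist NPW; 0% = agonist with vehicle and 100% = vehicle without agonist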
Target sequence (P48145 whole entry, looked up): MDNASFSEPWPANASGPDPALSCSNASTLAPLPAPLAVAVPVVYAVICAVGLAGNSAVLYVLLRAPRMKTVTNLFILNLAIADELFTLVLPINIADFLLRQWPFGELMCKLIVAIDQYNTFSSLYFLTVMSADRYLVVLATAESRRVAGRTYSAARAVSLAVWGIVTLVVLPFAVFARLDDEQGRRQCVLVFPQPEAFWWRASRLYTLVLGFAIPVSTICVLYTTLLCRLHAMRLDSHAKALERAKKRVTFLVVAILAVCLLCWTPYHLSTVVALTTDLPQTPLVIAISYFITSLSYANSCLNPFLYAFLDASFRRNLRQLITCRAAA
CHO parental Ca: counter-screen for OX1R antagonists: effect in parental CHO cells. inhibition, % at 5.6 µM. AID 463079. parental CHO-K1, ATP-induced calcium, Fluo-8 fluorescence. 330,000 tested, 0.63% active;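 active = inhibition above that plate's mean sample inhibition plus 3 SD, cut at about 26% in these data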;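 note: 0% = ATP-challenged DMSO wells and 100% = DMSO wells without ATP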
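Assay system – parental CHO cells · Reagent – ATP stimulus · Detection – intracellular calcium via Fluo-8 no-wash fluorescent dye · Evaluation – percent inhibition of ATP-evoked calcium rise, normalized to controls · Controls – ATP wells versus no-ATP DMSO wells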
TAAR1 antag: antagonists of human TAAR1; Q96RJ0; CHO RD-HGA16 TAAR1, Fluo-8 calcium fluorescence, antagonist; inhibition, % at 3 µM; 360,000 tested, 1.5% active;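 active = inhibition above a per-plate cutoff, the mean inhibition of test compounds on that plate plus 3 SD, cut at about 49% in these data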;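 note: 0% = DMSO plus EC80 beta-PEA response and 100% = DMSO alone without agonist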
Target sequence (Q96RJ0 whole entry, looked up): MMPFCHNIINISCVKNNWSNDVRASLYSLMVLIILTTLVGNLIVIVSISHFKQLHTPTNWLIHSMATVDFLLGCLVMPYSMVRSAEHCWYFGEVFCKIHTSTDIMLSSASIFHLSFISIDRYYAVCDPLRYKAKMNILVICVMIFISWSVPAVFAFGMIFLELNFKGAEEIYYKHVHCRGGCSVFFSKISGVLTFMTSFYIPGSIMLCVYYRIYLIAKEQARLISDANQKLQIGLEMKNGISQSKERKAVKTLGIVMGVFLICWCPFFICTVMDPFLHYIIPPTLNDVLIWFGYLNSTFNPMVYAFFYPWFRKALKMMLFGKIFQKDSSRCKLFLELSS
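System: CHO RD-HGA16 cells bearing hTAAR1. Reagent: EC80 β-phenethylamine stimulus. Schedule: seeding 17-24 h prior, 75-min 37 °C, 30-min RT dye loading. Signal: Fluo-8 intracellular calcium dye fluorescence, real-time kinetic reads. Read-out: % inhibition from peak post-agonist over basal fluorescence ratio. Benchmarks: vehicle wells and EC80 agonist wells. Replicates: n of 1.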
OX1R antag-2: blocks the human orexin 1 receptor | inhibition, % at 5 µM | 330,000 tested, 0.43% active | CHO/OX1R cells, Fluo-8 calcium fluorescence, orexin A | O43613;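 active = inhibition above its plate's threshold, mean inhibition of all tested compounds on the plate plus 3 SD, cut at about 37% in these data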;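 note: 0% = orexin A challenge wells and 100% = SB-334867-A antagonist wells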
TAAR1 agonist: agonists of human TAAR1 | Q96RJ0 | CHO RD-HGA16 TAAR1, Fluo-8 calcium fluorescence; vehicle wells 0%, saturating PEA agonist 100% | activation, % at 3 µM | 360,000 tested, 0.99% active | AID 624467;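 active = activation above the mean activation of all test compounds in the run plus 3 SD, cut at about 38% in these data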
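Repeats: no replicates (n 1) | Material: CHO-derived RD-HGA16 cells with stable Gα16 and human TAAR1 | Technique: Kinetic Fluo-8 calcium fluorescence | Schedule: 17-24 h seeding, 75 min 37 °C dye, 30 min RT | Evaluation: % activation from peak over basal fluorescence ratio, DMSO-to-PEA scaled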
OX1R Ca confirm: confirmation of human orexin 1 receptor antagonists | inhibition, % at 5 µM | AID 492963 | CHO/OX1R cells, orexin A calcium Fluo-8 fluorescence | 1,100 tested, 38% active | shares compounds with OX1R antag-2; in the data active = inhibition above about 29%;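 note: 0% = agonist challenge alone and 100% = reference antagonist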
CHO Ca triplic: counter-screen for OX1R antagonists: effect in parental CHO cells; shares compounds with OX1R antag-2; parental CHO-K1, ATP-induced calcium, Fluo-8 fluorescence; inhibition, % at 5.6 µM; 1,100 tested, 9.3% active; AID 492965;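 active = inhibition above a per-plate limit, the mean inhibition of that plate's test compounds plus 3 SD, cut at about 25% in these data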;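 note: 0% = ATP challenge with DMSO and 100% = DMSO without ATP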
* = called active by the depositor; nt = not tested or not shown. Most compounds without a hit are left out; they make up all but 4.5% or so of the library.

SMILES	OX1R antag-1	GPR7 antag	CHO parental Ca	TAAR1 antag	OX1R antag-2	TAAR1 agonist	OX1R Ca confirm	CHO Ca triplic
Cc1ccc(/C=C2\Sc3ccccc3C2=O)s1	13	7	-22	0	30	1	34*	-1
CCCCOC(=O)c1ccc(NC(=O)c2cc(Cl)ccc2OC)cc1	33	1	-19	-9	37	10	29*	-15
CN(Cc1ccc(F)cc1)C(=O)c1cccc(OCc2ccccc2)c1	19	-1	-14	-18	-6	-4	nt	nt
COC(=O)C1=C(C)N(Cc2ccccc2C(F)(F)F)C(=NCc2ccc(OC)cc2)NC1c1ccccc1C(F)(F)F (stereo unspecified)	nt	nt	nt	-18	nt	-1	nt	nt
CCOC(=O)c1ccc(NC(=O)Cn2c(-c3nonc3N)nc3ccccc32)cc1	29	-2	-3	-7	-3	10	nt	nt
Cc1ccc(S(=O)(=O)N2CCC(C(=O)N3CCCCCCC3)CC2)cc1C	nt	nt	nt	-30	nt	2	nt	nt
CC(C)(C)NC(=O)CN(C(=O)c1snc(C(=O)NC2CCCCC2)c1N)c1ccccc1F	4	-14	-32	-18	-29	-2	nt	nt
CC1=NC(C)(C)Cc2ccccc21	12	-7	-7	-3	-14	3	nt	nt
Cc1ccccc1N1C(=O)c2sc3nc4c(c(=O)n3c2C1=O)CCC4	5	-11	-15	nt	-28	nt	nt	nt
COCCN(C(=O)COC(=O)c1ccco1)c1c(N)n(Cc2ccccc2)c(=O)[nH]c1=O	10	nt	0	-32	3	5	nt	nt
COC(=O)[C@]12C[C@H](CC(=O)N3CCCC3)C(=O)N(Cc3ccccc3)C1=C[C@H](C(C)C)O[C@@H]2C1CC1	nt	nt	nt	-20	nt	0	nt	nt
Cc1ccccc1NS(=O)(=O)c1cc(C(=O)NCCSC2CCCCC2)ccc1C	21	-7	-6	35	60*	5	4	-12
COc1ccc(CNc2ncc(-c3ccc(Cl)cc3)n2C)c(OC)c1OC	47	0	-18	4	-15	1	nt	nt
Cc1ccc(NC(=O)CCc2nnc3ccc(N4CCC5(CC4)OCCO5)nn23)cc1F	1	2	-5	-16	-2	4	nt	nt
COc1ccc(OC)c(CN2C(=O)c3ccccc3C2c2nnnn2C2CCCC2)c1 (stereo unspecified)	nt	nt	nt	-24	nt	6	nt	nt
CC(=O)Nc1ccc(/C(C)=N/Nc2nc(Nc3cccc4ccccc34)nc(N3CCOCC3)n2)cc1	24	17	11	52*	40*	50*	1	-6
CCc1noc(C)c1C(=O)Oc1ccc(N(C)S(=O)(=O)c2ccc(C)cc2)cc1	9	nt	8	nt	55*	nt	5	5
Cc1oc(-c2cccc3ccccc23)nc1CN1CCN(c2ncnc3ccccc23)CC1	30	0	12	57*	34	11	20	-10
COc1ccc(N(CC(=O)N2CCN(c3ccc(F)cc3)CC2)S(=O)(=O)c2c(C)noc2C)cc1	20	1	-16	2	-13	0	nt	nt
O=C(CNC(=O)c1ccc2c(c1)OCO2)N/N=C/c1cccc([N+](=O)[O-])c1	32	0	-12	-14	-23	-4	nt	nt
O=C(COc1ccc(Cl)cc1)Nc1cccc(S(=O)(=O)NCc2ccco2)c1	21	nt	-19	26	42	6	16	-5
CC(C)N(C[C@@H]1CSCCS(=O)(=O)N1)C(C)C	nt	nt	nt	13	nt	1	nt	nt
Cc1cc(Cl)ccc1NC(=S)NCc1ccc(Cl)cc1	40	10	11	29	28	16	-4	5
COc1cc(Cn2c(N)c(C#N)c3nc4ccccc4nc32)cc(OC)c1	28	4	19	-13	28	17	33*	6
O=C(COC(=O)c1cccc(S(=O)(=O)N2CCOCC2)c1)Nc1nc(-c2ccccc2Cl)cs1	9	4	23	10	33	11	36*	26*
SMILES	OX1R antag-1	GPR7 antag	CHO parental Ca	TAAR1 antag	OX1R antag-2	TAAR1 agonist	OX1R Ca confirm	CHO Ca triplic
O=C(Cc1cccs1)Nc1ccc(-c2nnc(-c3ccccc3)o2)cc1	19	-4	-18	9	-26	13	nt	nt
Nc1nc2c(ncn2[C@@H]2O[C@H](C(=O)N[C@H](Cc3ccccc3)C(=O)NCCCc3ccccc3)[C@@H](O)[C@H]2O)c(=O)[nH]1	nt	nt	nt	-31	nt	1	nt	nt
CC(=O)c1c(C)[nH]c(C(=O)CN2CCN(S(=O)(=O)c3ccc(C(C)C)cc3)CC2)c1C	2	nt	-17	36	38	10	7	9
O=C(NCc1nc(-c2ccc(C(F)(F)F)cc2)no1)Nc1cc(Cl)cc(Cl)c1	8	-8	7	25	24	8	3	48*
CCCCN1CC(=O)N2[C@H]3c4ccccc4OC[C@@H]3[C@H](c3ccccc3)[C@]2(C)C1=O	7	nt	-27	4	-19	6	nt	nt
O=C(Oc1ccc(Cl)c2cccnc12)N1CCCCC1	26	-1	-5	-5	90*	17	-15	-4
Cc1cc2ccc(C)c(C)c2nc1SCC(=O)c1cccs1	12	-13	-14	-1	-22	8	nt	nt
CCOc1ccc2nc(SCCNS(=O)(=O)c3ccccc3)sc2c1	26	-9	9	60*	50*	7	-4	0
CCOC(=O)CSc1nnc(-c2ccc(NS(=O)(=O)c3ccc(C)cc3)cc2)o1	17	-7	14	21	30	18	36*	27*
Cc1cccc(S(=O)(=O)c2c(N)n(Cc3ccco3)c3nc4ccccc4nc23)c1	16	-10	0	1	-7	9	nt	nt
O=C(Nc1ccccc1)OCC1COC(c2ccccc2)(c2ccccc2)O1 (stereo unspecified)	nt	nt	nt	-4	nt	0	nt	nt
Cc1ccc([C@H]2C[C@H](n3cc(C4CC4)nn3)[C@@H](O)CN2C(=O)C2CCCCC2)cc1	nt	nt	nt	-1	nt	4	nt	nt
CC(=O)c1c(C)[nH]c(C(=O)CSc2nc3ccccc3c(=O)n2CCCO)c1C	1	-7	-11	39	28	8	14	-3
Cc1ccc(S(=O)(=O)N2CCN(Cc3cccc(F)c3)CC2)cc1	6	nt	-23	-3	-21	6	nt	nt
Cc1noc(C)c1C(=O)OCC(=O)c1cc(C)n(Cc2ccccc2Cl)c1C	24	4	23	29	49*	14	9	13
Nc1nnc(Sc2ccc(Cl)cc2[N+](=O)[O-])s1	11	20	-8	-5	-11	8	nt	nt
O=C(O)c1ccc2c(c1)SC1=NS(=O)(=O)CCN12	7	4	10	-12	10	1	nt	nt
